FXIIa inh: inhibitors of human coagulation factor XIIa; AID 800; actives 0.3% (n = 220,000); inhibition, % at 5 µM; P00748; purified FXIIa, Boc-QGR-AMC fluorogenic substrate, 2 h; in the data active means inhibition above about 40%;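 further: 0% = enzyme with no compound and 100% = blank without enzyme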
Target sequence (P00748 20-372 limits assumed): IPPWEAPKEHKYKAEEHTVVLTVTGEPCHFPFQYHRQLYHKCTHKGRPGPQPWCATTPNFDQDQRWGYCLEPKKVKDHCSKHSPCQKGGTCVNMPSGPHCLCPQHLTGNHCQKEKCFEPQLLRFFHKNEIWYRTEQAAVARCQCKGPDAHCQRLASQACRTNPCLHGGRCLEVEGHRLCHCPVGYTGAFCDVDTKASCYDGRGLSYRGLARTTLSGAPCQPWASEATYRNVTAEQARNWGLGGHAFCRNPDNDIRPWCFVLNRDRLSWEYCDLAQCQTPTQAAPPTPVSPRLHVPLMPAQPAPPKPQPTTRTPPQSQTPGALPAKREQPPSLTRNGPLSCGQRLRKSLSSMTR
Target sequence (P00748 373-615 limits assumed): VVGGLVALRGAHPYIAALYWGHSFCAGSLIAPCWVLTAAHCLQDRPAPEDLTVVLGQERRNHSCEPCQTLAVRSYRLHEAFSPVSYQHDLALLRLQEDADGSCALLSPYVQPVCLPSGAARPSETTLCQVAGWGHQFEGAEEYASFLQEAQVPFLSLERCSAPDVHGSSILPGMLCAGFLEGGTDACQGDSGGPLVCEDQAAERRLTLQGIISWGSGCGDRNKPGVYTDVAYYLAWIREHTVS
Calb biofilm kill: mixture kills Candida albicans biofilm cells; C. albicans biofilm persisters + clotrimazole, fluorescence viability; primary screen in compound mixtures of four per well; inhibition, % at 7.6 µM; actives 0.02% (n = 120,000);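 active means inhibition above 30.3% in the primary screen of four-compound pools, then above 30% when the compound was retested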;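 further: compounds exposed to preformed 24 h biofilms for 48 h; 0% = untreated biofilm control and 100% = clotrimazole plus chlorhexidine kill blank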
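System: C. albicans CAF4-2 wild-type biofilms; Medium: RPMI/MOPS medium, pH 7.0; Reagent: Clotrimazole, 50 µg/mL; Times: biofilm formation 24 h, compound exposure 48 h, 37 °C; Detection: 2-h Alamar Blue fluorescence, 535/590 nm excitation/emission; Evaluation: percent inhibition of biofilm viability.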
Lipid droplet: hepatic lipid droplet formation modulation | AML12 mouse hepatocytes, oleate lipid droplets, BODIPY imaging | inhibition, % at 6.5 µM | actives 0.4% (n = 240,000) | AID 1656;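 active means lipid droplet intensity inhibited by at least 50%, with more than 500 cells counted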
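Test system: AML12 mouse liver cells; schedule: overnight exposure; technique: high-content imaging of BODIPY-stained droplets and DAPI nuclei; read-out: % inhibition of corrected integrated BODIPY droplet signal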
FXIa inh 1536: inhibitors of human coagulation factor XIa; purified FXIa, Boc-Glu-Ala-Arg-AMC fluorogenic substrate; inhibition, % at 5 µM; actives 0.14% (n = 220,000); AID 798;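 active means inhibition of at least 40%; inactive means inhibition below 40%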;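 further: fluorescence of freed AMC excited at 355 nm; 0% = enzyme without compound and 100% = no enzyme blank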
thrombin 1536: blocks human thrombin protease activity | P00734 | alpha-thrombin, Boc-VPR-AMC fluorogenic substrate cleavage | inhibition, % at 5 µM | actives 0.26% (n = 220,000);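 active means inhibition at or above 40%; inactive means inhibition below 40%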;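 further: 0% = enzyme with no compound and 100% = wells without enzyme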
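Material: human alpha-thrombin protein. Incubation: reaction at ambient temperature. Technique: fluorescence of released AMC, ex 355 nm, em 460 nm. Control set: no-compound enzyme wells and no-enzyme blanks. Also added: Boc-VPR-AMC substrate, 15 µM final. Buffer or medium: pH 7.5 Tris (50 mM) with NaCl 150 mM, Tween 20 0.05%.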
KLK5 inh: kallikrein 5 (human) inhibition; AID 873; recombinant hK5, fluorogenic AMC substrate cleavage; actives 0.59% (n = 210,000); Q9Y337; inhibition, % at 5 µM;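 active means inhibition of 40% or more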;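 further: 0% = enzyme controls without compound and 100% = no-enzyme blanks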
Hep lipid conf: confirmation of inhibitors of hepatic lipid droplet formation | AML12 mouse hepatocytes, BODIPY lipid droplet imaging; droplets induced with 100 µM oleic acid | inhibition, % at 5.2 µM | shares compounds with Lipid droplet | actives 65% (n = 870);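 active means inhibition of lipid droplet metric at least 50%, with more than 300 cells in each of four replicates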;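 further: plate controls were DMSO with oleic acid for no effect and 5 µM Triacsin-C for full effect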
AML12 cytotox: toxic to AML12 mouse hepatocytes in counter-screen; shares compounds with Lipid droplet; DAPI nuclear morphology cytotoxicity imaging; active compounds read high; cells fed 100 µM oleate overnight; z-score at 5 µM; actives 3% (n = 870); in the data active means z-score above about 6.3;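 further: compound exposure lasted overnight at 37 °C before fixation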
AML12 tox ATP: confirmation of cytotoxicity in AML12 mouse hepatocytes; 530 tested, under 10 active; shares compounds with Lipid droplet; cytotoxicity, % at 50 µM; AML12 mouse hepatocyte viability, ATP luminescence; cells loaded with 100 µM oleic acid;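 active means cytotoxicity above 50% in each of four replicates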;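 further: compound exposure lasted overnight at 37 °C before the ATP read; 0% = DMSO-treated cells and 100% = wells with no cells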
Starred values were filed as active, the others as inactive; · = not tested or not shown. Hits are enriched below; roughly 1.1% of the tested compounds scored in any of these assays.

SMILES	FXIIa inh	Calb biofilm kill	Lipid droplet	FXIa inh 1536	thrombin 1536	KLK5 inh	Hep lipid conf	AML12 cytotox	others
Cc1cc(NC(=O)COC(=O)C2CCN(S(=O)(=O)c3ccc(Cl)cc3)CC2)no1	16	·	·	4	2	-13	·	·
CCCCOc1ccc(-c2ncc(Cl)cn2)cc1	19	·	8	7	3	18	·	·
COc1ccc(-n2ncc3c(NCc4ccco4)ncnc32)cc1	17	·	·	4	1	-7	·	·
COc1ccc(C(=O)NC2CCCc3c2cnn3-c2cccc(C)c2C)o1 (stereo not drawn)	·	·	50*	·	·	·	88*	-0.19	AML12 tox ATP=7
O=C(Nc1nc2ccccc2s1)C1CCN(S(=O)(=O)c2cc([N+](=O)[O-])ccc2Cl)CC1	23	8	0	25	24	32	·	·
CCc1cc(SC#N)cc(CC)c1NC(=O)CCl	20	3	81*	14	2	-6	79*	1.8	AML12 tox ATP=9
CCOc1ccc(C2=NNC(c3cccs3)=Nc3ccc(OC)cc32)cc1OCC	12	7	55*	7	3	0	71*	0.57	AML12 tox ATP=20
COc1ccccc1C(=O)NC(=O)COC(=O)CCOc1cc(C)ccc1C	·	·	-3	·	·	·	·	·
COc1ccc(S(=O)(=O)N(CC(=O)N2CCCCCC2)c2ccccc2OC)cc1	·	·	58*	·	·	·	-12	-1.3
COc1ccc(C2(c3ccc(OC)cc3)NC(=O)N(CC(=O)Nc3cc(C)ccc3OC)C2=O)cc1	·	·	86*	·	·	·	106*	-1	AML12 tox ATP=12
COc1n[nH]c(C(=O)Nc2cc(F)ccc2C)c1[N+](=O)[O-]	18	11	55*	11	11	8	9	-0.67
COc1ccc(Cl)cc1NC(=O)Nc1ccc(C(=O)N2CCCC2)cc1	·	·	56*	·	·	·	77*	-0.61	AML12 tox ATP=18
COc1ccc(/C=C\C(=O)NCc2ccc3[nH]c(C)cc3c2)cc1OC	8	17	74*	7	1	1	96*	-0.4	AML12 tox ATP=16
CCOC(=O)C1=C(C)NC(=O)NC1/C=C/c1ccccc1 (stereo not drawn)	-3	·	62*	-4	-4	9	24	-0.43
CCCCSCCCNC(=O)c1ccc2c(c1)N(CC)C(=O)c1ccccc1S2=O (stereo not drawn)	·	·	60*	·	·	·	88*	0.053	AML12 tox ATP=14
COc1ccc(/C=N/Nc2nc(-c3cccnc3)nc3ccccc23)cc1OC	1	11	27	-1	-3	-1	·	·
O=C(CN1CCCCC1)Nc1c2c(nc3ccccc13)N(c1ccccc1)CC2	4	-4	-5	1	-9	0	·	·
O=C(CNc1ccccc1)N/N=C/c1cn(-c2ccccc2)nc1-c1ccccc1	10	7	58*	10	-6	-12	38	0.37
CC(C)N(CCCNC(=O)c1nn(C)c2c1CS(=O)(=O)c1ccccc1-2)Cc1ccccc1	·	·	-12	·	·	·	·	·
Cc1cccc(CN2CCC(n3nccc3NC(=O)CCCc3ccccc3)CC2)n1	·	·	0	·	·	·	·	·
CC(=O)Nc1ccc(C(=O)NNS(=O)(=O)c2ccc(C)cc2)cc1	13	3	11	10	3	-9	·	·
COc1ccc(C(C(=O)NC(C)(C)C)N(CC2CCCO2)C(=O)CCC(=O)Nc2cc(C)on2)cc1 (stereo not drawn)	25	·	58*	16	-3	13	90*	-0.95	AML12 tox ATP=0
O=C(Cn1nc(-c2cccc(Cl)c2)ccc1=O)Nc1cccnc1	21	·	·	15	-1	-3	·	·
CC(=O)c1cccc(N=Nc2c(-c3ccccc3)[nH]n(-c3ccccc3)c2=O)c1	16	3	101*	4	1	2	110*	-0.35	AML12 tox ATP=-1
O=C(Nc1ccc(F)cc1F)c1cc(-c2ccc3c(c2)OCO3)on1	·	·	-2	·	·	·	·	·
SMILES	FXIIa inh	Calb biofilm kill	Lipid droplet	FXIa inh 1536	thrombin 1536	KLK5 inh	Hep lipid conf	AML12 cytotox	others
CCC(=O)N/C(=N/c1nc(C)cc(C)n1)Nc1ccc(OC)cc1	4	13	6	3	51*	-6	·	·
Cc1cccc(CN2C(=O)N/C(=C/c3cc(C)n(-c4cc(C)ccn4)c3C)C2=O)c1	19	·	81*	4	1	-11	105*	-0.23	AML12 tox ATP=7
CCOc1cc2[nH]c(=O)n(CCCC(=O)N(C)Cc3ccccc3)c(=O)c2cc1OCC	8	15	70*	-3	-4	0	107*	-0.48	AML12 tox ATP=10
Cc1c(-c2cc(C(=O)O)c3ccccc3n2)cnn1C	4	29	1	-1	-10	1	·	·
COc1ccc(CCN2CC(C(=O)NCc3nc4ccccc4n3C)CCC2=O)cc1 (stereo not drawn)	·	·	-2	·	·	·	·	·
CC(C)(C)c1ccc(C2CC2C(=O)N/N=C\c2cc3ccccc3nc2Cl)cc1 (stereo not drawn)	0	·	·	9	-2	-10	·	·
CN(C)/C=N/n1cnc2ccccc2c1=O	8	3	61*	3	2	2	-24	-0.36
CN(C)c1ccc(NC(=O)CSc2nnc(-c3cnccn3)n2C)cc1	·	·	-2	·	·	·	·	·
COc1ccc(Cl)cc1NC(=O)CCNC(=O)OCc1ccccc1	2	30	63*	-2	-10	-1	100*	0.064	AML12 tox ATP=2
Cc1c2ccccc2cc(Cc2ccccc2)[n+]1C	·	·	-5	·	·	·	·	·
CCOc1ccc(CN(C)C(=O)NNC(=O)c2ccc(C)cc2)cc1OC	·	·	88*	·	·	·	80*	-1.5	AML12 tox ATP=8
CC(=O)Nc1ccc(S(=O)(=O)N2CCN(c3ccc([N+](=O)[O-])cc3)CC2)cc1	·	·	0	·	·	·	·	·
CCN(CC)CCCN1C(=O)CSC1c1ccc([N+](=O)[O-])cc1 (stereo not drawn)	4	23	44	-4	-6	0	·	·
CCC(C(=O)NCc1cccc(C)c1)n1nc(C)c2c(C)n(-c3ccccc3)nc2c1=O (stereo not drawn)	·	·	64*	·	·	·	78*	-0.53	AML12 tox ATP=22
OCCCNc1cc(-c2ccnc(Nc3cccc(Cl)c3)n2)ccn1	1	16	77*	-2	-8	-1	90*	27*
CCc1c(C#N)c(SCCC(=O)Nc2cccc(OC)c2)nc2c1C(=O)CC(C)(C)C2	14	·	58*	3	-3	1	101*	0.69	AML12 tox ATP=3
O=C(NCc1cccs1)C1CCCN1C(=O)Nc1ccc(F)cc1 (stereo not drawn)	12	16	-1	2	1	1	·	·
Brc1ccccc1/C=N/Nc1ccc2ccccc2n1	9	20	7	1	-12	-2	·	·

Screening data as filed in PubChem.
